We go through 18 compounds from ChEMBL document CHEMBL1177871, “Synthesis and antitumor activity of novel 2',3'-diethanethio-2',3',5'-trideoxy-5'-triazolonucleoside analogues” (Eur J Med Chem, 2010).

For orientation: EC50 means the concentration that produces a half-maximal response. Low readings indicate higher potency in that assay, high ones lower potency in that assay.

SMILES strings stand for the structures.

Holding throughout (assay type): functional, cell-based
The subject of one assay is HepG2. Kind of assay: Cytotoxicity against human HepG2 cells after 72 hrs by MTT assay. The note with it: HepG2, 72 h. In short, it runs like this: (§1)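 Incubation was 72 h at 37 °C in 95% air/5% CO₂. MTT was then added for 4 h and absorbance read at 490 nm. EC₅₀ is the concentration giving 50% growth inhibition versus untreated control; 5-fluorouridine served as reference.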
(Formazan colour is commonly taken as a measure of viable cells.)

Another assay relates to A549. Kind of assay: Cytotoxicity against human A549 cells after 72 hrs by MTT assay. Conditions: A549, 72 h. In short, it runs like this:
as §1

A short description of assay [1]: Cytotoxicity against human LAC cells after 72 hrs by MTT assay. Put shortly:
as §1

Another assay relates to HeLa. The assay is described as follows: Cytotoxicity against human HeLa cells after 72 hrs by MTT assay. In short, it runs like this: as §1

With `CCS[C@@H]1[C@H](SCC)[C@@H](Cn2cc(-c3ccc(F)cc3)nn2)O[C@H]1n1ccc(=O)[nH]c1=O`, the EC50 is 22.6 µM in the assay with HepG2, 22.9 µM in the assay on A549, 72.4 µM in assay [1] and 37.4 µM in the assay with HeLa.
In the same order, the values of `CCS[C@@H]1[C@H](SCC)[C@@H](Cn2cc(-c3cccc(C)c3)nn2)O[C@H]1n1ccc(=O)[nH]c1=O` are 18.3 µM, 12.2 µM, 99 µM and 18.8 µM.
As for `CCS[C@@H]1[C@H](SCC)[C@@H](Cn2cc(-c3ccc(OC)cc3)nn2)O[C@H]1n1cc(C)c(=O)[nH]c1=O`, the EC50 came out at 22.8 µM in the assay with HepG2, 38.8 µM with A549, 25.9 µM in assay [1] and 66 µM with HeLa.
`CCS[C@@H]1[C@H](SCC)[C@@H](Cn2cc(-c3ccccc3)nn2)O[C@H]1n1ccc(=O)[nH]c1=O`: the EC50 in the assay on HepG2 was determined as 8.38 µM; in the assay with A549, 3.04 µM; with HeLa, 6.59 µM.
For the compound `CCS[C@@H]1[C@H](SCC)[C@@H](Cn2cc(-c3ccccc3)nn2)O[C@H]1n1ccc(N)nc1=O`, the values for the EC50 in the assay with HepG2, in the assay on A549 and in the assay with HeLa were 57.1 µM, 64 µM and 33.5 µM, respectively.
With `CCS[C@@H]1[C@H](SCC)[C@@H](Cn2cc(-c3ccc(OC)cc3)nn2)O[C@H]1n1ccc(=O)[nH]c1=O`, the EC50 in the assay with HepG2 came to 16.2 µM; with A549, 16.8 µM; in assay [1], 24.3 µM; in the assay on HeLa, 27.7 µM.
In the same order, the values of `CCOC(=O)c1cn(C[C@H]2O[C@@H](n3cc(C)c(=O)[nH]c3=O)[C@H](SCC)[C@@H]2SCC)nn1` are not below 100 µM, not below 100 µM, not below 100 µM and not below 100 µM.
As for `CCS[C@@H]1[C@H](SCC)[C@@H](Cn2cc(-c3ccccc3C(F)(F)F)nn2)O[C@H]1n1ccc(=O)[nH]c1=O`, the EC50 came to 30.3 µM in the assay on HepG2, 19.4 µM with A549, 81.1 µM in assay [1] and 32.8 µM in the assay with HeLa.
The like results for `O=c1[nH]cc(F)c(=O)[nH]1` [FLUOROURACIL] were, in that order, 52.4 µM, 100 µM, 43.7 µM and 79.8 µM.
Turning to `CCS[C@@H]1[C@H](SCC)[C@@H](Cn2cc(-c3cccs3)nn2)O[C@H]1n1cc(C)c(=O)[nH]c1=O`, the concentration giving a half-maximal response (EC50) is not below 100 µM in the assay on HepG2, 37.3 µM in the assay on A549, not below 100 µM in assay [1] and 54.9 µM with HeLa.
Consider `CCS[C@@H]1[C@H](SCC)[C@@H](Cn2cc(-c3ccccc3C(F)(F)F)nn2)O[C@H]1n1cc(C)c(=O)[nH]c1=O`, for which the EC50 in the assay with HepG2 came to 22.1 µM; in the assay on A549 it was 7.23 µM; in assay [1], 50.6 µM; in the assay with HeLa it was 54.3 µM.
The like results for `CCS[C@@H]1[C@H](SCC)[C@@H](Cn2cc(-c3cccs3)nn2)O[C@H]1n1ccc(=O)[nH]c1=O` were, in that order, 91.8 µM, not below 100 µM, 86.5 µM and not below 100 µM.
Turning to `CCS[C@@H]1[C@H](SCC)[C@@H](Cn2cc(-c3ccc(C)cc3)nn2)O[C@H]1n1ccc(=O)[nH]c1=O`, the EC50 in the assay with HepG2 is 19.9 µM; with A549, 6.78 µM; in assay [1] it was not below 100 µM; in the assay on HeLa it was 46.7 µM.
The like results for `CCOC(=O)c1cn(C[C@H]2O[C@@H](n3ccc(=O)[nH]c3=O)[C@H](SCC)[C@@H]2SCC)nn1` were, in that order, not below 100 µM, not below 100 µM, not below 100 µM and not below 100 µM.
The like results for `CCS[C@@H]1[C@H](SCC)[C@@H](Cn2cc(-c3ccc(C)cc3)nn2)O[C@H]1n1cc(C)c(=O)[nH]c1=O` were, in that order, 21.6 µM, 12.3 µM, not below 100 µM and 77.5 µM.
In the same order, the values of `CCS[C@@H]1[C@H](SCC)[C@@H](Cn2cc(-c3ccc(F)cc3)nn2)O[C@H]1n1cc(C)c(=O)[nH]c1=O` are 22.7 µM, not below 100 µM, not below 100 µM and 39.5 µM.
For `CCS[C@@H]1[C@H](SCC)[C@@H](Cn2cc(COC(C)=O)nn2)O[C@H]1n1ccc(=O)[nH]c1=O`, the EC50 (with HepG2; in the assay with A549; in assay [1]; in the assay with HeLa) was not below 100 µM each time.
On to `CCS[C@@H]1[C@H](SCC)[C@@H](Cn2cc(-c3ccccc3)nn2)O[C@H]1n1cc(C)c(=O)[nH]c1=O`, for which the EC50 in the assay with HepG2 came to 65 µM; in the assay on A549, 31.7 µM; with HeLa, 1.89 µM.
